Test results taken from ChEMBL document CHEMBL1154522, “Aryl sulfamates are broad spectrum inactivators of sulfatases: effects on sulfatases from various sources” (Bioorg Med Chem Lett, 2009).

Columns and labels:
[1] = substrate: O=[N+]([O-])c1ccc(OS(=O)(=O)O)cc1; test: Activity at Pseudomonas aeruginosa recombinant arylsulfatase A expressed in Escherichia coli assessed per mg of protein
How it was run: (§1)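 Hydrolysis of potassium 4-nitrophenyl sulfate followed by release of 4-nitrophenol; Vmax is expressed per mg protein and Km in mM; Vmax/Km is derived from these.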

[2] = substrate: O=[N+]([O-])c1ccc(OS(=O)(=O)O)cc1; test: Activity at Pseudomonas aeruginosa recombinant arylsulfatase A expressed in Escherichia coli; how it was run: as §1

B1: Arylsulfatase (Pseudomonas aeruginosa (strain ATCC 15692 / PAO1 / 1C / PRS 101 / LMG12228)), P51691 (protein)
chain: MSKRPNFLVIVADDLGFSDIGAFGGEIATPNLDALAIAGLRLTDFHTASTCSPTRSMLLTGTDHHIAGIGTMAEALTPELEGKPGYEGHLNERVVALPELLREAGYQTLMAGKWHLGLKPEQTPHARGFERSFSLLPGAANHYGFEPPYDESTPRILKGTPALYVEDERYLDTLPEGFYSSDAFGDKLLQYLKERDQSRPFFAYLPFSAPHWPLQAPREIVEKYRGRYDAGPEALRQERLARLKELGLVEADVEAHPVLALTREWEALEDEERAKSARAMEVYAAMVERMDWNIGRVVDYLRRQGELDNTFVLFMSDNGAEGALLEAFPKFGPDLLGFLDRHYDNSLENIGRANSYVWYGPRWAQAATAPSRLYKAFTTQGGIRVPALVRYPRLSRQGAISHAFATVMDVTPTLLDLAGVRHPGKRWRGREIAEPRGRSWLGWLSGETEAAHDENTVTGWELFGMRAIRQGDWKAVYLPAPVGPATWQLYDLARDPGEIHDLADSQPGKLAELIEHWKRYVSETGVVEGASPFLVR
In the case of B1, the Vmax [1] is reported as 6.1 mmol/min/mg and the Km [2] is reported as 0.77 µM.
